In ChEMBL document CHEMBL4513216, “Probing the Open Global Health Chemical Diversity Library for Multistage-Active Starting Points for Next-Generation Antimalarials” (ACS Infect Dis, 2020):

Assay: Toxicity liver stage against HepG2, at 10uM
Type: cell-based
Parameters: test concentration 10 uM, cell line HepG2-A16-CD81EGFP
Details: human, HepG2-A16-CD81EGFP cells; read-out: INHIBITION
In short: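 Uninfected HepG2-A16-CD81EGFP cells, 3 × 10^3 per well, 1536-well, plated on prespotted compound at 10 μM final, parasite-free screening media added to match infected plates; puromycin 10 μM positive, DMSO 0.5% negative; run in parallel with 48 h PbLuc assay at 37 °C, 5% CO2; viability by CellTiter-Glo luminescence, normalized to controls.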

First: COC(=O)[C@H]1CN(S(C)(=O)=O)CCN1S(C)(=O)=O
Second: CC(=O)N1CCS(=O)(=O)[C@@H]2CCN(S(=O)(=O)CC(C)C)CC[C@@H]21
The cytotoxicity at 10 µM of the first is lower: -1.37% for the first, 6.1% for the second.

First: Cc1n[nH]c2c1C(c1ccncc1)SCC(=O)N2 (stereo not given)
Second: c1cc(-c2n[nH]c(CNc3nnc(C4CC4)o3)n2)ccn1
The cytotoxicity at 10 µM of the first is higher: 4.96% for the first, -2.59% for the second.

Going from O=C(N1CCCC1)N1CCC2(CC1)C(=O)N(CC1CC1)c1ccccc12 to O=C1CC2(CCCCN2C(=O)c2ccncc2)CN1CC1CC1 (stereo not given), the cytotoxicity at 10 µM falls from 7.15% to 2.17%.

First: Fc1cccc(N2CCCC3(C2)CN(c2cnccn2)CCO3)c1 (stereo not given)
Second: c1cnc2ccc(C[C@@H]3CC[C@H](CN4CCCOCC4)O3)cc2c1
The cytotoxicity at 10 µM of the first is higher: 8.49% for the first, -1.6% for the second.

Going from COc1cc(N2CC[C@@H](OC)[C@@H]2Cc2cnn(C)c2)ncn1 to Cn1cc(CN2CCC(c3ccncc3)CC2)cn1, the cytotoxicity at 10 µM rises from -0.155% to 0.26%.

First: Cc1csc(CN2CC[C@H]3C[C@H](c4nnc(C)[nH]4)O[C@@H]3C2)n1
Second: Cc1cc(CN2CCC(C3CCN(CC(C)C)CC3)C2)[nH]n1 (stereo not given)
The cytotoxicity at 10 µM of the first is lower: -19.6% for the first, -8.71% for the second.

Going from Cc1nn(C)c2nc(C3CC3)c(Cl)c(C(=O)O)c12 to Cc1nn(C)c(C)c1C1CCCN1C(=O)CCCc1ccccn1 (stereo not given), the cytotoxicity at 10 µM falls from 7.44% to 2.43%.

First: CCOC(=O)N1CCN(C(=O)c2cc(-c3ccc(C)cc3)on2)CC1
Second: CC(C)CN1CCN(C(=O)c2ccn(C)c(=O)c2)CC1
The cytotoxicity at 10 µM of the first is higher: 5.68% for the first, -17.2% for the second.

Compared with CNc1[nH]nc(N)c1C(=O)Nc1ccccc1, CNc1nc(CNC(=O)Nc2cccc(OC)c2)cs1 is lower in cytotoxicity at 10 µM: 6.56% for the first, -3.28% for the second.

Compared with CCCNC(=O)C(C)n1cc(Br)cn1 (stereo not given), CCNC(=O)C(C)(C)NC(=O)NCc1cccc(Br)c1 is higher in cytotoxicity at 10 µM: -19.7% for the first, 8.44% for the second.

Compared with COCCC(=O)NCCc1nc2cc(-c3ccc(OC)cc3)ncn2n1, COc1ccc(-c2nnc(CNCCn3cccn3)o2)cc1 is lower in cytotoxicity at 10 µM: 10.5% for the first, -14.5% for the second.

Compared with Cc1cccc(Nc2nccnc2C2CCCN2CC(N)=O)n1 (stereo not given), CCc1nc(C2CCCN2CC(=O)N2CCc3ccccc32)no1 (stereo not given) is lower in cytotoxicity at 10 µM: -4.16% for the first, -11.2% for the second.

First: COc1cc2nc3n(c(=O)c2cc1OC)CCN(C(=O)C1CCC1)CC3
Second: O=C(CCn1cnc2cc(F)c(F)cc21)N1CCN2CCCCC2C1 (stereo not given)
The cytotoxicity at 10 µM of the first is higher: -8.8% for the first, -12.3% for the second.

Going from CCc1ncc(C(=O)NCCNc2ccncc2)s1 to CCCc1nc(C)c(C(=O)NC2CCN(c3ncccn3)CC2)s1, the cytotoxicity at 10 µM rises from -9.7% to 16.7%.

Compared with CC(NC(=O)CN(C)C(C)C)c1ccc(Oc2cccnc2)c(F)c1 (stereo not given), CC(c1cccc(S(N)(=O)=O)c1)N(C)CCCOc1ccccc1 (stereo not given) is lower in cytotoxicity at 10 µM: 2% for the first, -1.99% for the second.

Compared with Cc1cccc(CC(=O)NS(=O)(=O)c2ccc(F)c(F)c2)c1, Cn1cc(NS(=O)(=O)c2ccc(F)c(F)c2)ccc1=O is lower in cytotoxicity at 10 µM: -5.23% for the first, -9.59% for the second.

First: O=C(C1CC(=O)N(c2ccccc2Br)C1)N1CCN(CC(F)(F)F)CC1 (stereo not given)
Second: Cc1nc(CC(=O)N2CCN(C(C)c3ccccc3F)CC2)cs1 (stereo not given)
The cytotoxicity at 10 µM of the first is higher: 7.29% for the first, 2.58% for the second.

First: Cc1ncc(CN(C)C(=O)Nc2cccc(N3CCNC3=O)c2)s1
Second: COc1c(C2CCCN2C(=O)c2cccnc2N(C)C)c(C)nn1C (stereo not given)
The cytotoxicity at 10 µM of the first is higher: 9.97% for the first, -7.62% for the second.

First: OCC(O)CSCc1cn(-c2ccc(F)c(Cl)c2)nn1 (stereo not given)
Second: CC(C)n1ccnc1C1CCN(Cc2ccc(Cl)c(F)c2)CC1
The cytotoxicity at 10 µM of the first is higher: 9.51% for the first, -3.59% for the second.

Going from O=C(NCC1(N2CCOCC2)CCSC1)Nc1ccc(F)cc1 (stereo not given) to CN1C(=O)CC(C(=O)O)C12CCN(Cc1ccc(Cl)c(F)c1)CC2 (stereo not given), the cytotoxicity at 10 µM rises from -10.2% to 2.91%.

Compared with COCc1noc(C2(c3ccc(Br)cc3)CCOCC2)n1, Cc1nc(C2CCCN(C(=O)COCc3ccccc3Cl)C2)no1 (stereo not given) is higher in cytotoxicity at 10 µM: -9.61% for the first, 5.8% for the second.

First: c1cncc(COCC2C[C@@H]3OCCN(Cc4cccnc4)[C@H]3C2)c1 (stereo not given in full)
Second: Fc1ccccc1CN1C[C@@H](OCc2ccncc2)[C@H]2OCCC[C@H]21
The cytotoxicity at 10 µM of the first is higher: 12.2% for the first, -4.81% for the second.

First: O=C1COC2(CCN(C(=O)[C@H]3CCCO3)CC2)CN1Cc1ccccn1
Second: Cc1ccc(CN2CCC3(CC2)C(=O)Nc2ccccc23)s1
The cytotoxicity at 10 µM of the first is lower: -0.524% for the first, 2.88% for the second.

Going from CCN1CC(=O)c2sc(NC(C)C)nc2C1 to CCN1CCCC(C)(C(=O)NCCc2n[nH]c(=O)[nH]2)C1 (stereo not given), the cytotoxicity at 10 µM rises from -10.6% to -1.76%.

First: CN1CCN(c2nccc(-c3cncnc3C3CCCCC3)n2)CC1
Second: CCc1nc(C2CCCN2C(=O)c2ccc(N3CCCC3)nn2)no1 (stereo not given)
The cytotoxicity at 10 µM of the first is lower: -4.33% for the first, -3.27% for the second.

Compared with O=C(O)C1(Cc2ccccc2F)CCCN(c2ncnc3[nH]ccc23)C1 (stereo not given), Cn1cc(CN2CCc3c(cnc(-c4ccccc4)c3C(=O)O)C2)cn1 is higher in cytotoxicity at 10 µM: -0.44% for the first, 4.2% for the second.

First: CC(C)Cc1noc(CN(C)c2cc(C(C)C)nc3ccnn23)n1
Second: Cc1noc2ncnc(NC(CC(C)(C)C)c3cccnc3)c12 (stereo not given)
The cytotoxicity at 10 µM of the first is lower: -7.55% for the first, 1.41% for the second.

Going from CC(C)N1CCC(C(=O)N(C)CC(=O)c2ccc(O)cc2)CC1 to Cc1nc2ccccc2nc1CN(C)C1CCCN(c2cccnn2)C1 (stereo not given), the cytotoxicity at 10 µM falls from -4.33% to -9.71%.

Compared with CNC(=O)[C@@H]1C[C@H](N)CN1S(=O)(=O)c1cc(Cl)c(Cl)s1, CNC(=O)[C@@H]1C[C@@H](NC(=O)Cc2cccs2)CN1C1CCOCC1 is higher in cytotoxicity at 10 µM: 1.27% for the first, 2.7% for the second.

First: N#Cc1c2n(c3c(=O)[nH]cnc13)CCCCC2
Second: CCC(=O)N1CCc2[nH]cnc2C12CCN(C(=O)CCS(C)(=O)=O)CC2
The cytotoxicity at 10 µM of the first is higher: 5.5% for the first, -14.4% for the second.

First: Cn1ncc2c(N3CCCC(C)(O)C3)nc(-c3cccnc3)nc21 (stereo not given)
Second: O=C(c1cscn1)N1CCc2ncnc(-c3cccnc3)c2CC1
The cytotoxicity at 10 µM of the first is higher: 9.98% for the first, -1.6% for the second.

First: CC(C)[C@@H]1CN(c2ncc(F)cn2)C[C@H]1NC(=O)N(C)C
Second: CN(C)C(=O)COCc1cncc2c1CCN(Cc1cnn(C)c1)C2
The cytotoxicity at 10 µM of the first is lower: -4.03% for the first, -3.48% for the second.

First: Cn1cccc1-c1cc(C(=O)N2CCCC2c2cccnc2)[nH]n1 (stereo not given)
Second: Fc1cccnc1CN1CCCCC1c1ccn2ccnc2n1 (stereo not given)
The cytotoxicity at 10 µM of the first is lower: -9.32% for the first, 0.505% for the second.

First: CC(C)C(C(=O)N1CCCN(c2nccs2)CC1)n1cncn1 (stereo not given)
Second: Cc1noc(CN2CCN(C(=O)N(C)C)CC2)n1
The cytotoxicity at 10 µM of the first is lower: -4.98% for the first, -1.22% for the second.

First: NC(=O)Cn1cc(NC(=O)N2CCCC(O)C2)cn1 (stereo not given)
Second: CCNC(=O)[C@@H]1CCCN1C1(C(=O)NC)CCC1
The cytotoxicity at 10 µM of the first is lower: -10.1% for the first, -1.66% for the second.

Compared with CCNc1cc2c(nn1)CCN(C(=O)c1nccnc1N)C2, CCc1nc(C)ncc1C(=O)N1CCOC(c2nc(C)n[nH]2)C1 (stereo not given) is higher in cytotoxicity at 10 µM: -16.4% for the first, -7.88% for the second.

First: CN(C)CC1CN(Cc2csc(C3CCCC3)n2)CCO1 (stereo not given)
Second: CN(Cc1ccco1)[C@@H]1CN(Cc2ccncc2)C[C@@H]2CCCO[C@@H]21
The cytotoxicity at 10 µM of the first is lower: -7.32% for the first, 0.361% for the second.

Going from CCOc1ccc(S(=O)(=O)NC(=O)CCC2CCCO2)cc1 (stereo not given) to CC(C)Cn1nccc1NC(=O)CN1CCOC(Cn2cccn2)C1 (stereo not given), the cytotoxicity at 10 µM falls from -11.5% to -12%.

First: O=C(NC[C@H]1OC[C@@H]2CCN(Cc3ccco3)C[C@@H]21)c1ccsc1
Second: CC1CCN(c2nc3cn(-c4ccc5c(c4)OCO5)c(=O)c-3c[nH]2)CC1
The cytotoxicity at 10 µM of the first is lower: -18.3% for the first, -14% for the second.

Compared with Cc1noc(C)c1CN1CCc2cnn(C)c2C1COCC1CC1 (stereo not given), COCCN1CCC2(CC1)CC(COC)N(c1ncccn1)C2 (stereo not given) is lower in cytotoxicity at 10 µM: 10.7% for the first, -3.53% for the second.
